pIC50: −log10 of the molar value. Activity calls are given as the source filed them. No cut-off for these calls is given here.
Columns and labels:
[1] = tested on: U-937; assay: Antiinflammatory activity in human U937 cells assessed as inhibition of PMA/LPS-stimulated TNFalpha production at 20 uM after 24 hrs by ELISA relative to control; format: functional; settings: U-937, 24 h
In short: (§1)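 TNF-α from U937 cells was quantified by ELISA. Percent inhibition was read at 20 μM, and IC50 (μM) was reported as mean ± error.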

[2] = tested on: U-937; assay: Antiinflammatory activity in human U937 cells assessed as inhibition of PMA/LPS-stimulated IL-6 production at 20 uM after 24 hrs by ELISA; format: functional, cell-based
[3] = Cytotoxicity against human U937 cells assessed as cell viability at 20 uM relative to control; format: cell-based, U-937; settings: read-out: Activity
[4] = tested on: U-937; assay: Antiinflammatory activity in human U937 cells assessed as inhibition of PMA/LPS-stimulated TNFalpha production after 24 hrs by ELISA; format: functional, cell-based; settings: U-937, 24 h; in short: as §1
[5] = tested on: U-937; assay: Antiinflammatory activity in human U937 cells assessed as inhibition of PMA/LPS-stimulated TNFalpha production at 1 uM after 24 hrs by ELISA relative to control; format: functional; settings: U-937, 24 h
[6] = tested on: Mus musculus; assay: Antiinflammatory activity in BALB/c mouse assessed as inhibition of LPS-induced TNFalpha production at 100 mg/kg, administered for 3 days followed by LPS stimulation by ELISA; format: functional, organism-based
In short: (§2)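 BALB/c mice were pre-treated with 100 mg/kg test compound for three consecutive days, then challenged with LPS at 10 mg/kg IP. Serum TNF-α and IL-6 were measured by ELISA and compared with LPS-only and vehicle control groups. Values are mean ± S.E.M., n = 5.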

[7] = tested on: Mus musculus; assay: Antiinflammatory activity in BALB/c mouse assessed as inhibition of LPS-induced IL6 production at 100 mg/kg, administered for 3 days followed by LPS stimulation by ELISA; format: functional, organism-based; in short: as §2

For COC(=O)C1=C(OC)C(=O)OC1C1=C(Cl)c2ccc(C)c(C)c2OC1 (configuration not stated), the inhibition at 20 µM [1] was 45.7%, the inhibition [2] was “inactive” and the viability at 20 µM [3] was 93.8%.

With CCOC(=O)C1=C(OCC)C(=O)OC1c1c(Cl)c2cc(-c3ccccc3)ccc2oc1=O (configuration not stated) the inhibition at 20 µM [1] was 20%, the inhibition [2] was “inactive” and the viability at 20 µM [3] was 83.1%.

For COC(=O)C1=C(OC)C(=O)OC1c1c(Cl)c2cc(C)cc(C)c2oc1=O (configuration not stated), the inhibition at 20 µM [1] was 44.9%, the inhibition [2] was “inactive” and the viability at 20 µM [3] was 86.1%.

In the case of COC(=O)C1=C(OC)C(=O)OC1c1c(Cl)c2cc(Cl)ccc2oc1=O (configuration not stated), the inhibition at 20 µM [1] was 75%, the inhibition [2] was “inactive” and the viability at 20 µM [3] was 93.1%. It also gave a pIC50 [4] of 5.20.

With C[C@]12C=CC(=O)C=C1CC[C@@H]1[C@@H]2[C@@H](O)C[C@@]2(C)[C@H]1CC[C@]2(O)C(=O)CO [PREDNISOLONE] the inhibition at 1 µM [5] was 98% and the pIC50 [4] was 7.48.

With CCOC(=O)C1=C(OCC)C(=O)OC1C1=C(Cl)c2cc(Cl)ccc2OC1 (configuration not stated) the inhibition at 20 µM [1] was 75.9%, the inhibition [2] was “inactive” and the viability at 20 µM [3] was 79.4%. It also gave a pIC50 [4] of 4.97.

In the case of CCOC(=O)C1=C(OCC)C(=O)OC1C1=C(Cl)c2ccc(C)c(C)c2OC1 (configuration not stated), the inhibition at 20 µM [1] was 23.3%, the inhibition [2] was “inactive” and the viability at 20 µM [3] was 89.9%.

For CCOC(=O)C1=C(OCC)C(=O)OC1c1c(Cl)c2cc(C)cc(C)c2oc1=O (configuration not stated), the inhibition at 20 µM [1] was 80.2%, the inhibition [2] was “inactive” and the viability at 20 µM [3] was 96.8%. For the same compound, the pIC50 [4] was 5.96.

In the case of CCOC(=O)C1=C(OCC)C(=O)OC1C1=C(Cl)c2cc(C)c(C)cc2OC1 (configuration not stated), the inhibition at 20 µM [1] was 96.1%, the inhibition [2] was “inactive” and the viability at 20 µM [3] was 93.4%. For the same compound, the pIC50 [4] was 4.95.

For COC(=O)C1=C(OC)C(=O)OC1c1c(Cl)c2cc(-c3ccccc3)ccc2oc1=O (configuration not stated), the inhibition at 20 µM [1] was 44.2%, the inhibition [2] was “inactive” and the viability at 20 µM [3] was 82.3%.

With CCOC(=O)C1=C(OCC)C(=O)OC1c1c(Cl)c2ccccc2oc1=O (configuration not stated) the inhibition at 20 µM [1] was 40.7%, the inhibition [2] was “inactive” and the viability at 20 µM [3] was 75.9%.

In the case of COC(=O)C1=C(OC)C(=O)OC1c1c(Cl)c2cc(Br)ccc2oc1=O (configuration not stated), the inhibition at 20 µM [1] was 76.9%, the inhibition [2] was “inactive” and the viability at 20 µM [3] was 85.3%. For the same compound, the pIC50 [4] was 7.15.

With CCOC(=O)C1=C(OCC)C(=O)OC1C1=C(Cl)c2c(ccc(C)c2C)OC1 (configuration not stated) the inhibition at 20 µM [1] was 29.7%, the inhibition [2] was “inactive” and the viability at 20 µM [3] was 85.2%.

For COC(=O)C1=C(OC)C(=O)OC1c1c(Cl)c2ccccc2oc1=O (configuration not stated), the inhibition at 20 µM [1] was 27.1%, the inhibition [2] was “inactive” and the viability at 20 µM [3] was 78.3%.

For COC(=O)C1=C(OC)C(=O)OC1C1=C(Cl)c2cc(Br)ccc2OC1 (configuration not stated), the inhibition at 20 µM [1] was 80.2%, the inhibition [2] was “inactive” and the viability at 20 µM [3] was 94.3%. It also gave a pIC50 [4] of 4.89.

In the case of CCOC(=O)C1=C(OCC)C(=O)OC1c1c(Cl)c2cc(Br)ccc2oc1=O (configuration not stated), the inhibition at 20 µM [1] was 91%, the inhibition [2] was “inactive” and the viability at 20 µM [3] was 83%. It also gave a pIC50 [4] of 7.33.

With COC(=O)C1=C(OC)C(=O)OC1C1=C(Cl)c2ccc3ccccc3c2OC1 (configuration not stated) the inhibition at 20 µM [1] was 29.1%, the inhibition [2] was “inactive” and the viability at 20 µM [3] was 80.2%.

With COC(=O)C1=C(OC)C(=O)OC1c1c(Cl)c2cc(C)c(C)cc2oc1=O (configuration not stated) the inhibition at 20 µM [1] was 34.9%, the inhibition [2] was “inactive” and the viability at 20 µM [3] was 75.9%.

For CCOC(=O)C1=C(OCC)C(=O)OC1C1=C(Cl)c2cc(Br)ccc2OC1 (configuration not stated), the inhibition at 20 µM [1] was 73.3%, the inhibition [2] was “inactive” and the viability at 20 µM [3] was 87.2%. It also gave a pIC50 [4] of 5.49.

With CCOC(=O)C1=C(OCC)C(=O)OC1c1c(Cl)c2cc(C)ccc2oc1=O (configuration not stated) the inhibition at 20 µM [1] was 32.3%, the inhibition [2] was “inactive” and the viability at 20 µM [3] was 79.8%.

In the case of COC(=O)C1=C(OC)C(=O)OC1C1=C(Cl)c2cc(C)ccc2OC1 (configuration not stated), the inhibition at 20 µM [1] was 35.6%, the inhibition [2] was “inactive” and the viability at 20 µM [3] was 88.5%.

With CCOC(=O)C1=C(OCC)C(=O)OC1c1c(Cl)c2cc(Cl)ccc2oc1=O (configuration not stated) the inhibition [6] was “Active”, the inhibition at 20 µM [1] was 97.1% and the inhibition [2] was “inactive”. For the same compound, the inhibition [7] was “Active”, the viability at 20 µM [3] was 90.7% and the pIC50 [4] was 6.37.

For COC(=O)C1=C(OC)C(=O)OC1c1c(Cl)c2cc(C)ccc2oc1=O (configuration not stated), the inhibition at 20 µM [1] was 14.8%, the inhibition [2] was “inactive” and the viability at 20 µM [3] was 84.3%.

In the case of CCOC(=O)C1=C(OCC)C(=O)OC1C1=C(Cl)c2cc(C)ccc2OC1 (configuration not stated), the inhibition at 20 µM [1] was 6.4%, the inhibition [2] was “inactive” and the viability at 20 µM [3] was 81.6%.

With COC(=O)C1=C(OC)C(=O)OC1C1=C(Cl)c2cc(Cl)ccc2OC1 (configuration not stated) the inhibition at 20 µM [1] was 19.4%, the inhibition [2] was “inactive” and the viability at 20 µM [3] was 84.6%.

In the case of CCOC(=O)C1=C(OCC)C(=O)OC1C1=C(Cl)c2ccc3ccccc3c2OC1 (configuration not stated), the inhibition at 20 µM [1] was 4.1%, the inhibition [2] was “inactive” and the viability at 20 µM [3] was 83.6%.

With COC(=O)C1=C(OC)C(=O)OC1C1=C(Cl)c2cc(C)c(C)cc2OC1 (configuration not stated) the inhibition at 20 µM [1] was 49.7%, the inhibition [2] was “inactive” and the viability at 20 µM [3] was 90.7%.

With COC(=O)C1=C(OC)C(=O)OC1C1=C(Cl)c2ccccc2OC1 (configuration not stated) the inhibition at 20 µM [1] was 95.5%, the inhibition [2] was “inactive” and the viability at 20 µM [3] was 88.1%. The pIC50 [4] was 4.73.

With CCOC(=O)C1=C(OCC)C(=O)OC1C1=C(Cl)c2ccccc2OC1 (configuration not stated) the inhibition at 20 µM [1] was 50.6%, the inhibition [2] was “inactive” and the viability at 20 µM [3] was 88.9%.

For COC(=O)C1=C(OC)C(=O)OC1C1=C(Cl)c2c(ccc(C)c2C)OC1 (configuration not stated), the inhibition [6] was “Active”, the inhibition at 20 µM [1] was 70.4% and the inhibition [2] was “inactive”. The inhibition [7] was “Active”, the viability at 20 µM [3] was 92.1% and the pIC50 [4] was 6.85.

With CCOC(=O)C1=C(OCC)C(=O)OC1c1c(Cl)c2cc(C)c(C)cc2oc1=O (configuration not stated) the inhibition at 20 µM [1] was 26.8%, the inhibition [2] was “inactive” and the viability at 20 µM [3] was 79%.

From ChEMBL document CHEMBL4622947, “Synthesis and anti-inflammatory activity of 2-oxo-2H-chromenyl and 2H-chromenyl-5-oxo-2,5-dihydrofuran-3-carboxylates” (Bioorg Med Chem Lett, 2020)
